Seven compounds from ChEMBL document CHEMBL4270613, “Design, synthesis, biological evaluation and structure-activity relationship of sophoridine derivatives bearing pyrrole or indole scaffold as potential antitumor agents” (Eur J Med Chem, 2018) can be followed below.

pIC50: −log10 of the molar value. Active and inactive are the calls of the source. The rule behind the calls is not given here.

Series [1] relates to HepG2. The series can be described thus: Antitumor activity against human HepG2 cells xenografted in nude mouse assessed as tumor growth inhibition at 40 mg/kg for 25 days. The series is classed as functional, organism-based. The gist of the method: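 HepG2 xenografts were grown in nude mice and dosed at 40 mg/kg alongside a vehicle group. Tumour volume and body weight were recorded every 2 days. At the end, tumours were excised and weighed. Groups were compared with the vehicle group.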

Series [2] deals with HepG2. The series can be described thus: Antiproliferative activity against human HepG2 cells after 48 hrs by MTT assay. The series is classed as functional, cell-based. The note with it: HepG2, 48 h. The gist of the method:
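HepG2 exposed to compounds for 48 h; MTT readout; camptothecin positive control; IC50 calculated; mean ± SD of three independent experiments, each in triplicate.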
(Tetrazolium assays rely on reduction of a dye to a coloured formazan, in cell work by metabolically active cells.)

Series [3] concerns HepG2. The series can be described thus: Antiproliferative activity against human HepG2 cells after 72 hrs by MTT assay. Type of series: functional, cell-based. The note with it: HepG2, 72 h.
In a further series the test system is SMMC-7721. The series can be described thus: Antiproliferative activity against human SMMC7721 cells after 72 hrs by MTT assay. Type of series: functional, cell-based. The note with it: SMMC-7721, 72 h.
The next series has as its system HeLa. The series can be described thus: Antiproliferative activity against human HeLa cells after 72 hrs by MTT assay. Type of series: functional, cell-based.
In another series the test system is CNE. The series can be described thus: Antiproliferative activity against human CNE1 cells after 72 hrs by MTT assay. The series is classed as functional, cell-based.
The next series deals with CNE-2. The series can be described thus: Antiproliferative activity against human CNE2 cells after 72 hrs by MTT assay. The following applies: CNE-2, 72 h. The series is classed as functional, cell-based.
Another series has as its system MCF7. The series can be described thus: Antiproliferative activity against human MCF7 cells after 72 hrs by MTT assay. The series is classed as functional, cell-based. The note with it: MCF7, 72 h.
Series [4] has as its target T1, DNA topoisomerase 1 (Homo sapiens) (UniProt P11387).
T1 sequence (whole entry): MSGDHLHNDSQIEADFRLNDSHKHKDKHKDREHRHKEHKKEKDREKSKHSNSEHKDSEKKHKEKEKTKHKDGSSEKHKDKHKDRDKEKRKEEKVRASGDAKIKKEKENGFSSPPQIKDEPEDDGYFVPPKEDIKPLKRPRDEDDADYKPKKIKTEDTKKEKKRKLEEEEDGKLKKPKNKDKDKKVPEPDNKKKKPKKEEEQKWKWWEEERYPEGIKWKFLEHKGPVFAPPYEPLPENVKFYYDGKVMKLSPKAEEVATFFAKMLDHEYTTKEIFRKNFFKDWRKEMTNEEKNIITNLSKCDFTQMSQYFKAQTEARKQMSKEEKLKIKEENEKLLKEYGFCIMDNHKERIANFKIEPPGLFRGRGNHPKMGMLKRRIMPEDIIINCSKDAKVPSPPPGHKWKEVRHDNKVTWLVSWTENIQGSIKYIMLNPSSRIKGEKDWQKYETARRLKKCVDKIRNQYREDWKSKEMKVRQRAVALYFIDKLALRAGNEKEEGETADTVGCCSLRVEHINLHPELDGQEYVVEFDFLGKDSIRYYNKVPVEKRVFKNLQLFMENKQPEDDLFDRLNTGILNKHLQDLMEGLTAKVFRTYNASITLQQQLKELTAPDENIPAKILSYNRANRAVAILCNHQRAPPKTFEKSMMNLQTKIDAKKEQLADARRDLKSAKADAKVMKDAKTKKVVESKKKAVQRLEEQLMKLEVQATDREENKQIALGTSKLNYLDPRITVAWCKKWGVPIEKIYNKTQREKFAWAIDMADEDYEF
The series can be described thus: Inhibition of recombinant human topoisomerase-1 using supercoiled pBR322 DNA as substrate after 45 mins by ethidium bromide staining based gel electrophoresis method. The essentials: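 Plasmid relaxation assay: pBR322 DNA with Topo I plus DMSO vehicle, test compound at 1000, 500, 250 or 100 µM, or CPT at 100 µM as control; DNA alone as reference lane; products resolved on gel.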

Series [5] relates to HepG2. The series can be described thus: Induction of apoptosis in human HepG2 cells assessed as live cells at 0.75 uM after 24 hrs by Annexin V-FITC/propidium iodide staining based flow cytometry (reference value: 96.2%). The series is classed as functional. The gist of the method: (§1)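 HepG2 treated at 0, 0.75, 1.5 and 3 µM for 24 h, then Annexin V-FITC/PI dual staining and quantification by flow cytometry.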
In general terms: A flow cytometer gives signals particle by particle.

In series [6] the test system is HepG2. The series can be described thus: Induction of apoptosis in human HepG2 cells assessed as early apoptotic cells at 0.75 uM after 24 hrs by Annexin V-FITC/propidium iodide staining based flow cytometry (reference value: 1%). Type of series: functional. The essentials:
as §1

In series [7] the test system is HepG2. The series can be described thus: Induction of apoptosis in human HepG2 cells assessed as late apoptotic cells at 0.75 uM after 24 hrs by Annexin V-FITC/propidium iodide staining based flow cytometry (reference value: 1.6%). Type of series: functional. The gist of the method:
as §1

Series [8] deals with HepG2. The series can be described thus: Induction of apoptosis in human HepG2 cells assessed as necrotic cells at 0.75 uM after 24 hrs by Annexin V-FITC/propidium iodide staining based flow cytometry (reference value: 1.18%). The series is classed as functional. The gist of the method:
as §1

Series [9] relates to HepG2. The series can be described thus: Induction of apoptosis in human HepG2 cells assessed as live cells at 1.5 uM after 24 hrs by Annexin V-FITC/propidium iodide staining based flow cytometry (reference value: 96.2%). The series is classed as functional. The essentials:
as §1

The subject of series [10] is HepG2. The series can be described thus: Induction of apoptosis in human HepG2 cells assessed as early apoptotic cells at 1.5 uM after 24 hrs by Annexin V-FITC/propidium iodide staining based flow cytometry (reference value: 1%). The series is classed as functional. The essentials:
as §1

In series [11] the test system is HepG2. The series can be described thus: Induction of apoptosis in human HepG2 cells assessed as late apoptotic cells at 1.5 uM after 24 hrs by Annexin V-FITC/propidium iodide staining based flow cytometry (reference value: 1.6%). The series is classed as functional. The essentials: as §1
The subject of series [12] is HepG2. The series can be described thus: Induction of apoptosis in human HepG2 cells assessed as necrotic cells at 1.5 uM after 24 hrs by Annexin V-FITC/propidium iodide staining based flow cytometry (reference value: 1.18%). Type of series: functional. The essentials:
as §1

For series [13], the system named is HepG2. The series can be described thus: Induction of apoptosis in human HepG2 cells assessed as live cells at 3 uM after 24 hrs by Annexin V-FITC/propidium iodide staining based flow cytometry (reference value: 96.2%). The series is classed as functional. The gist of the method:
as §1

Series [14] concerns HepG2. The series can be described thus: Induction of apoptosis in human HepG2 cells assessed as early apoptotic cells at 3 uM after 24 hrs by Annexin V-FITC/propidium iodide staining based flow cytometry (reference value: 1%). The series is classed as functional. The gist of the method: as §1
Series [15] has as its system HepG2. The series can be described thus: Induction of apoptosis in human HepG2 cells assessed as late apoptotic cells at 3 uM after 24 hrs by Annexin V-FITC/propidium iodide staining based flow cytometry (reference value: 1.6%). Type of series: functional. The gist of the method:
as §1

Series [16] has as its system HepG2. The series can be described thus: Induction of apoptosis in human HepG2 cells assessed as necrotic cells at 3 uM after 24 hrs by Annexin V-FITC/propidium iodide staining based flow cytometry (reference value: 1.18%). Type of series: functional. The gist of the method: as §1
Series [17] concerns HepG2. The series can be described thus: Induction of apoptosis in human HepG2 cells after 24 hrs by Annexin V-FITC/propidium iodide staining based flow cytometry. Type of series: functional, cell-based. The gist of the method: as §1
Series [18] concerns HepG2. The series can be described thus: Upregulation of Bax protein expression in human HepG2 cells after 24 hrs by Western blot analysis. Type of series: functional, cell-based. The gist of the method: (§2)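 HepG2 treated at 0, 0.75, 1.5 and 3 µM for 24 h, then western blot for Bax, Bcl-2 and cleaved caspase-3.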
Series [19] has as its system HepG2. The series can be described thus: Downregulation of Bcl2 protein expression in human HepG2 cells after 24 hrs by Western blot analysis. Type of series: functional, cell-based. The essentials: as §2
A general note: A western blot detects proteins with antibodies after separation by electrophoresis.

The test system of series [20] is HepG2. The series can be described thus: Upregulation of cleaved caspase-3 protein expression in human HepG2 cells at 0.75 to 3 uM after 24 hrs by Western blot analysis. Type of series: functional, cell-based. The gist of the method:
as §2

In another series the test system is Mus musculus. The series can be described thus: Toxicity in nude mouse xenografted with human HepG2 cells assessed as change in body weight at 40 mg/kg for 25 days. Type of series: organism-based. The following applies: in vivo, 600 h. The essentials:
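Nude mice bearing HepG2 xenografts dosed at 40 mg/kg against vehicle; body weight and tumor volume measured every 2 days; tumors weighed at end.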

Take `O=C1CCC[C@@H]2[C@H]3CCCN4CCC[C@H](CN12)[C@@H]34`: the TGI entry in the series on HepG2 [1] was “inactive”.

As to `CC[C@@]1(O)C(=O)OCc2c1cc1n(c2=O)Cc2cc3ccccc3nc2-1` [CAMPTOTHECIN], the pIC50 – broadly, the negative decadic logarithm of the IC50, by convention in mol/L – in the series on HepG2 [2] is 5.22; in the series with HepG2 [3] it was 5.87; in the series on SMMC-7721, 5.97; in the series on HeLa it was 6.18; in the series on CNE it was 6.47; in the series on CNE-2, 6.01. Further, the pIC50 with MCF7 was 6.38.

In the case of `COc1ccc2c(c1)c(/C=C1\CC[C@@H]3[C@H]4CCCN5CCC[C@H](CN3C1=O)[C@@H]45)cn2Cc1ccc(OCc2ccccc2)cc1`, the negative-log IC50 (pIC50) with HepG2 [2] was 5.71; with HepG2 [3], 6.03; in the series on SMMC-7721, 5.88; in the series with HeLa it was 5.84; in the series with CNE, 5.72; in the series on CNE-2 it was 5.91. The same compound showed a pIC50 in the series on MCF7 of 6.03. The inhibition entry in [4] was “Dose-dependent effect”. Also, the Activity in the series with HepG2 [5] amounted to 87.6%; in the series with HepG2 [6] it was 6.71%; in the series on HepG2 [7] it was 3.09%; with HepG2 [8], 2.58%; in the series with HepG2 [9] it was 78%; with HepG2 [10] it was 9.49%. In addition, the Activity in the series on HepG2 [11] is given as 11.5%; in the series with HepG2 [12], 0.94%; in the series with HepG2 [13] it was 57%; in the series with HepG2 [14] it was 33.8%; in the series with HepG2 [15], 7.69%; in the series on HepG2 [16] it was 1.52%. Moreover, the Activity entry is “Dose-dependent effect” in the series with HepG2 [17], “Dose-dependent effect” with HepG2 [18], “Dose-dependent effect” in the series on HepG2 [19] and “Non-Toxic” in the series with Mus musculus. Besides, the result with HepG2 [20] was Active. The TGI entry in the series on HepG2 [1] is “Active”.

In the case of `COc1ccc2c(c1)c(/C=C1\CC[C@@H]3[C@H]4CCCN5CCC[C@H](CN3C1=O)[C@@H]45)cn2Cc1ccc(OCc2ccc(OC(F)(F)F)cc2)cc1`, the pIC50 with HepG2 [2] was 5.24.

`O=C1/C(=C/c2cn(Cc3ccc(OCc4ccccc4)cc3)c3ccc(Br)cc23)CC[C@@H]2[C@H]3CCCN4CCC[C@H](CN12)[C@@H]34` had a pIC50 in the series on HepG2 [2] of 5.40.

In the series with HepG2 [2], `COc1ccc(Cn2cccc2/C=C2\CC[C@@H]3[C@H]4CCCN5CCC[C@H](CN3C2=O)[C@@H]45)cc1` had a pIC50 of 4.52.

As for `O=C1/C(=C/c2cn(Cc3c(Cl)cccc3Cl)c3ccccc23)CC[C@@H]2[C@H]3CCCN4CCC[C@H](CN12)[C@@H]34`, in the series on HepG2 [2], the pIC50 was 5.01.
